These results are taken from paper PMC3458188 (ACS nano, 2012).

The format of data set [1] is in vivo, athymic nude mice bearing MDA-MB-231 tumors. The settings on record: IP, Alexa 700-labelled KLAK PA. Put shortly: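 Female athymic nude mice carried orthotopic MDA-MB-231 mammary tumours. Dialysed Alexa 700-conjugated PA (20 mg/kg, 1.8 mM; 2.5 μg dye) was given ip, ± 27 mg/kg coassembled PEG PA. Plasma was collected by tail bleed or terminal cardiac puncture, spun 10 000 rpm for 10 min, and read on a plate reader. Paraformaldehyde-fixed tissues were imaged as average radiant efficiency; n = 6 per time point.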

Data set [2] in a line: Small angle X-ray scattering. Format: physicochemical. The settings on record: 2 mM; -1 indicative of cylinders, -2 possibly bundling. Put shortly: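 Synchrotron SAXS used 15 keV X-rays from a double-crystal monochromator and an offset CCD to cover a wide angle range. Samples at 2 mM were held in 1.5 mm quartz capillaries; incident flux was about 10^12 photons/s. Intensity was plotted on a relative scale against q = (4π/λ) sin(θ/2).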

The nature of data set [3]: Complete blood count and metabolic profiling 24 h after PA administration. Format: in vivo, mice. The settings on record: 24 h after administration. An outline of the steps: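 Blood was drawn from mice 24 h after PA or PBS administration and sent to an external laboratory for complete blood count and metabolic profiling. Groups were compared by two-way ANOVA with Bonferroni post-tests.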

Data set [4] can be described thus: 1H diffusion ordered spectroscopy. Format: physicochemical. The conditions noted are these: DOSY, D2O, ambient temperature; 5 mM KLAK PA alone or 2.5 mM KLAK PA and 2.5 mM PEG PA. Put shortly:
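Coassembled by dissolving each PA separately in HFIP, mixing at least 15 min, lyophilizing, redissolving in water and lyophilizing again. 1H DOSY at 600 MHz and ambient temperature in 99.9% D2O, at constant total PA of 5 mM (single PA) or 2.5 mM + 2.5 mM (mixed). 32 points were acquired with a 7 μs 90-degree pulse.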

A short description of data set [5]: Cryogenic and conventional TEM of nanostructures. Format: physicochemical. The conditions noted are these: cryo-TEM. An outline of the steps: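 For conventional TEM, samples were drop-cast on carbon-coated copper grids and stained with 2% aqueous uranyl acetate. For cryo-TEM, grids were blotted at 95% humidity and plunged into liquid ethane. Both were imaged at 100 keV.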

In the case of palmitoyl-A4G3(KLAKLAK)2 [KLAK PA], the observed plasma half-lives result in data set [1] (plasma fluorescence, mice) is recorded as “on the order of several hours”. For the same substance, the “tissue localization of fluorescence” value in data set [1] (tumor bearing mice, IVIS) was “predominantly localized to liver and kidney”. The “SAXS slope in the low-q range” value in data set [2] is “approximately -2”. Moreover, the alkaline phosphatase levels entry in data set [3] (compared with PBS treated controls) is “significantly lower”. Besides, in data set [3] (mice), the blood glucose levels result is “significantly higher”. Further, in data set [4], the “diffusion coefficient of KLAK PA (peak at 2.83 ppm)” value is 0.69×10^−10 m^2/s. For the same substance, in data set [5], the fiber diameter entry was “roughly 10 nm” and the fiber length result is on record as “several hundred”.
